19 compounds from ChEMBL document CHEMBL4219164, “Design, synthesis and biological evaluation of novel 3-substituted pyrazolopyrimidine derivatives as potent Bruton's tyrosine kinase (BTK) inhibitors” (Bioorg Med Chem, 2018) can be followed below.

The target of assay [1] is Tyrosine-protein kinase BTK (Homo sapiens, UniProt Q06187). As to the kind of experiment: Inhibition of full length human N-terminal GST-tagged BTK (2 to 659 residues) expressed in baculovirus expression system using biotinylated substrate after 50 mins by HTRF assay. For orientation: Time-resolved FRET reads energy transfer from a long-lived donor to a nearby acceptor.

The subject of another assay is Ramos. As to the kind of experiment: Antiproliferative activity against human Ramos cells after 48 hrs by CCK8-based assay. The format is functional, cell-based.
The next assay deals with Raji. As to the kind of experiment: Antiproliferative activity against human Raji cells after 48 hrs by CCK8-based assay. Type of assay: functional, cell-based. The gist of the method: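 CCK-8 viability readout. Cells were seeded at 2000–3000 per well and held 24 h at 37 °C in 5% CO2, then exposed to compound at five concentrations within 1.25–40 μM, each in triplicate. CCK-8 was added for a further 1–4 h and absorbance read at 450 nm, with cell number set to give 0.5–1.2. IC50 was taken as the mean of at least three experiments.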
(In general: Tetrazolium dyes change colour on reduction, which living cells bring about.)

A word on the IC50: it is the concentration needed to halve the response being measured. Low readings indicate higher potency, high ones lower potency.

Chain of Tyrosine-protein kinase BTK (Q06187 whole entry, the tested form may be a part): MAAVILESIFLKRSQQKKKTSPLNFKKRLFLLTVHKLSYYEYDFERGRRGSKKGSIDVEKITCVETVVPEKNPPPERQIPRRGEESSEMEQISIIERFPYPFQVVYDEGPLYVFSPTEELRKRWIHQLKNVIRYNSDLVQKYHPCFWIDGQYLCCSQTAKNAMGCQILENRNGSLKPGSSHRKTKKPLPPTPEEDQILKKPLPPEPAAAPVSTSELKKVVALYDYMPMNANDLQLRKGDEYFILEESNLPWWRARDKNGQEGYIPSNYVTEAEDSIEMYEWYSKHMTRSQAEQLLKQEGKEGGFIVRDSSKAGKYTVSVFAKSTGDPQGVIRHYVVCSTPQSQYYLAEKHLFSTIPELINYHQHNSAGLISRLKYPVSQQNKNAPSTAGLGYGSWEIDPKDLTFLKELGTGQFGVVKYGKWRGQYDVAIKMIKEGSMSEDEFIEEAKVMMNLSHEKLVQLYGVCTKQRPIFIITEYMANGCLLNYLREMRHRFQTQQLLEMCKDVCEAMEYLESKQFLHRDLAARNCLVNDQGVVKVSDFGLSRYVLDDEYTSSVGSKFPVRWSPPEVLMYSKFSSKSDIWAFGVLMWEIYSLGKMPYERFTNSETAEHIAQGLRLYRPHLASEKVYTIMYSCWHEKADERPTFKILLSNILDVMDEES

Consider `C=CC(=O)N1CCC[C@@H](n2nc(C#CCCc3ccccc3)c3c(N)ncnc32)C1`, for which the 50% inhibitory concentration (IC50) in assay [1] was 0.0159 µM; in the assay on Ramos it was over 40 µM; with Raji, 1.62 µM.
`C=CC(=O)N1CCC[C@@H](n2nc(C#CCOc3cccc(C(F)(F)F)c3)c3c(N)ncnc32)C1` returned an IC50 in assay [1] of 0.209 µM.
Turning to `C=CC(=O)N1CCC[C@@H](n2nc(CCCOc3ccccc3)c3c(N)ncnc32)C1`, half-maximal inhibition in assay [1] (IC50) was put at 0.0222 µM.
`C=CC(=O)N1CCC[C@@H](n2nc(C#CCOc3ccc(C)cc3)c3c(N)ncnc32)C1` registered an IC50 in assay [1] of 0.0269 µM.
Take `C=CC(=O)N1CCC[C@@H](n2nc(C#CCOc3ccccc3OC)c3c(N)ncnc32)C1`: the IC50 in assay [1] amounted to 0.0382 µM.
In assay [1], `C=CC(=O)N1CCC[C@@H](n2nc(C#CCOc3cccc(C)c3)c3c(N)ncnc32)C1` gave an IC50 of 0.0208 µM.
For `C=CC(=O)N1CCC[C@@H](n2nc(C#CCOc3cccc(OC)c3)c3c(N)ncnc32)C1`, the IC50 in assay [1] was 0.00984 µM; in the assay with Ramos it was over 40 µM; in the assay with Raji, 1.69 µM.
Consider `C=CC(=O)N1CCC[C@@H](n2nc(-c3ccc(Oc4ccccc4)cc3)c3c(N)ncnc32)C1` [IBRUTINIB], for which, in the assay on Raji, the half-inhibitory concentration (IC50) stood at 1.49 µM.
For the compound `C=CC(=O)N1CCC[C@@H](n2nc(C#CCc3ccccc3)c3c(N)ncnc32)C1`, the IC50 in assay [1] was 0.102 µM.
On the same count and under the same terms, under `C=CC(=O)N1CCC[C@@H](n2nc(C#CCOc3ccccc3C)c3c(N)ncnc32)C1` stands 0.0492 µM.
Turning to `C=CC(=O)N1CCC[C@@H](n2nc(C#CCOc3cccc(Cl)c3)c3c(N)ncnc32)C1`, the results for the IC50 (in assay [1]; in the assay with Ramos; in the assay on Raji) were 0.0181 µM, over 40 µM and 2.28 µM, respectively.
Turning to `C=CC(=O)N1CCC[C@@H](n2nc(/C=C/COc3ccccc3)c3c(N)ncnc32)C1`, the IC50 in assay [1] came out at 0.0113 µM.
Regarding `C=CC(=O)N1CCC[C@@H](n2nc(C#CCOc3ccccc3)c3c(N)ncnc32)C1`, the results for the IC50 (in assay [1]; in the assay with Ramos; in the assay with Raji) were 0.00795 µM, 8.91 µM and 1.8 µM, respectively.
As for `C=CC(=O)N1CCC[C@@H](n2nc(C#CCOc3ccc(OC)cc3)c3c(N)ncnc32)C1`, in assay [1], the midpoint of inhibition, the IC50, lay at 0.0896 µM.
With `C=CC(=O)N1CCC[C@@H](n2nc(C#CCNc3ccccc3)c3c(N)ncnc32)C1`, the 50% inhibitory concentration (IC50) in assay [1] is 0.0181 µM; with Ramos, 18.2 µM; in the assay with Raji, over 40 µM.
Consider `C=CC(=O)N1CCC[C@@H](n2nc(C#CCOc3cccc(C(C)C)c3)c3c(N)ncnc32)C1`, for which it took 0.0454 µM to reach half-maximal inhibition in assay [1] (IC50).
Take `C=CC(=O)N1CCC[C@@H](n2nc(C#CCCOc3ccccc3)c3c(N)ncnc32)C1`: the 50% inhibitory concentration (IC50) in assay [1] was found to be 0.0398 µM.
`C=CC(=O)N1CCC[C@@H](n2nc(/C=C\COc3ccccc3)c3c(N)ncnc32)C1`: the IC50 in assay [1] was 0.0232 µM; with Ramos it was 14.6 µM; in the assay with Raji, over 40 µM.
Consider `C=CC(=O)N1CCC[C@@H](n2nc(C#CCSc3ccccc3)c3c(N)ncnc32)C1`, for which the IC50 in assay [1] stood at 0.011 µM; in the assay with Ramos, 37.2 µM; in the assay on Raji it was 2.72 µM.
